Values after ≈ are worked out from the molar mass of the structure shown. Active and inactive are the calls of the source. No cut-off for these calls is given here. Non-standard residues stand in square brackets, D forms with d. Residues, ends and D or L forms follow the SMILES beside them. Trp(5-Cl) = N[C@@H](Cc1c[nH]c2ccc(Cl)cc12)C(=O)O; dAsn(3R-OH) = NC(=O)[C@H](O)[C@@H](N)C(=O)O; aIle = CC[C@@H](C)[C@H](N)C(=O)O; Orn = NCCC[C@H](N)C(=O)O
Experiments:
SK-HEP1 = experiment: Cytotoxicity against human SKHEP1 cells; type: functional, cell-based
Enterococcus faecium = experiment: Antibacterial activity against Enterococcus faecium ATCC 19434 after 24 hrs by two fold serial dilution method; type: functional; conditions: ATCC 19434, 24 h
How it was run: (§1)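 Bacteria grown overnight in Mueller Hinton broth at 37 °C, centrifuged and washed twice with sterile water. Compounds dissolved in DMSO, then 2-fold serial dilutions 128 to 0.03 μg/mL in broth, final DMSO 1%. Inoculum ~10^7 cfu/mL added to reach final 5 × 10^5 cfu/mL. Incubated 24 h at 37 °C. MIC = lowest concentration inhibiting growth.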

A549 = experiment: Cytotoxicity against human A549 cells; type: functional, cell-based
Candida albicans = experiment: Antifungal activity against Candida albicans ATCC 10231; type: functional, organism-based
Aspergillus fumigatus = experiment: Antifungal activity against Aspergillus fumigatus HIC 6094; type: functional, organism-based
Salmonella typhimurium = experiment: Antibacterial activity against Salmonella enterica ATCC 14028 after 24 hrs by two fold serial dilution method; type: functional; how it was run: as §1
[1] = tested on: Trichophyton mentagrophytes; experiment: Antifungal activity against Trichophyton mentagrophytes IFM 40996; type: functional, organism-based
SNU-638 = experiment: Cytotoxicity against human SNU638 cells; type: functional, cell-based
MDA-MB-231 = experiment: Cytotoxicity against human MDA-MB-231 cells; type: functional, cell-based
HCT-116 = experiment: Cytotoxicity against human HCT116 cells; type: functional, cell-based
Staphylococcus aureus = experiment: Antibacterial activity against Staphylococcus aureus ATCC 25923 after 24 hrs by two fold serial dilution method; type: functional; conditions: ATCC 25923, 24 h; how it was run: as §1
Trichophyton rubrum = experiment: Antifungal activity against Trichophyton rubrum NBRC 9185; type: functional, organism-based
Enterococcus faecalis = experiment: Antibacterial activity against Enterococcus faecalis ATCC 19433 after 24 hrs by two fold serial dilution method; type: functional; conditions: ATCC 19433, 24 h; how it was run: as §1
Escherichia coli = experiment: Antibacterial activity against Escherichia coli ATCC 25922 after 24 hrs by two fold serial dilution method; type: functional
How it was run: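 Overnight culture grown in Mueller Hinton broth at 37 °C, centrifuged and washed twice in sterile water. Compound dissolved in DMSO, serially 2-fold diluted in MHB from 128 to 0.03 μg/mL, with DMSO held at 1% final. Inoculum 5 × 10^5 cfu/mL final. Incubated 24 h at 37 °C. MIC taken as the lowest concentration inhibiting growth.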

K562 = experiment: Cytotoxicity against human K562 cells; type: functional, cell-based

| SMILES | Activity (SK-HEP1) | MIC (Enterococcus faecium) | Activity (A549) | Activity (Candida albicans) | Activity (Aspergillus fumigatus) | MIC (Salmonella typhimurium; Salmonella enterica subsp. enterica serovar Typhimurium) | Activity [1] | Activity (SNU-638) | Activity (MDA-MB-231) | Activity (HCT-116) | MIC (Staphylococcus aureus) | Activity (Trichophyton rubrum) | MIC (Enterococcus faecalis) | MIC (Escherichia coli) | Activity (K562) | MIC (Salmonella typhimurium; ATCC 14028, 24 h) | MIC (Escherichia coli; ATCC 25922, 24 h) |
| --- | --- | --- | --- | --- | --- | --- | --- | --- | --- | --- | --- | --- | --- | --- | --- | --- | --- |
| CC[C@@H](C)[C@@H]1NC(=O)[C@@H](CC(C)C)NC(=O)[C@@H](C(C)C)NC(=O)[C@H](Cc2c[nH]c3ccc(Cl)cc23)NC(=O)[C@@H](CC(N)=O)NC(=O)[C@H](CCCN)NC1=O | inactive | 128 µg/mL (≈ 165 µM) | inactive | inactive | inactive | inactive | inactive | inactive | inactive | inactive | 64 µg/mL (≈ 82.6 µM) | inactive | 128 µg/mL (≈ 165 µM) | inactive | inactive |  |  |
| CC[C@@H](C)[C@@H]1NC(=O)[C@@H](CC(C)C)NC(=O)[C@@H](C(C)C)NC(=O)[C@H](Cc2c[nH]c3ccc(Cl)cc23)NC(=O)[C@@H]([C@@H](O)C(N)=O)NC(=O)[C@H](CCCN)NC1=O (cyclo([Orn][dAsn(3R-OH)][Trp(5-Cl)][dV][dL][aIle])) | inactive | 16 µg/mL (≈ 20.2 µM) | inactive | inactive | inactive |  | inactive | inactive | inactive | inactive | 8 µg/mL (≈ 10.1 µM) | inactive | 16 µg/mL (≈ 20.2 µM) | inactive | inactive | 16 µg/mL (≈ 20.2 µM) |  |
| CC1(C)S[C@@H]2[C@H](NC(=O)[C@H](N)c3ccccc3)C(=O)N2[C@H]1C(=O)O [AMPICILLIN] |  | 0.25 µg/mL (≈ 0.715 µM) |  |  |  |  |  |  |  |  | 0.13 µg/mL (≈ 0.372 µM) |  | 0.5 µg/mL (≈ 1.43 µM) |  |  | 0.13 µg/mL (≈ 0.372 µM) | 8 µg/mL (≈ 22.9 µM) |

— ChEMBL document CHEMBL4130541, “Nicrophorusamides A and B, Antibacterial Chlorinated Cyclic Peptides from a Gut Bacterium of the Carrion Beetle Nicrophorus concolor” (2017)
